Sampled rows, rich in hits. Any-hit rate of the full collection: about 1.8%.
Cneo AK release = Cryptococcus neoformans cell lysis inducers, primary screen, AK release luminescence, single concentration; C. neoformans lysis, adenylate kinase release luminescence, 4 h; normalised: neutral wells 0, clomiphene wells 100; lysis activity, % at 15 µM; 0.2% of 360,000 active; AID 651654, 2012;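 active means mean lysis activity across replicates of at least 80%, whatever share of replicates individually reach that level; inactive means mean lysis activity below 80%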
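Material: C. neoformans cells | Amount: Yeast cell density of 5 × 10^6 cells/mL | Medium: Fresh YPD growth medium | Dosing: Single dose | Times: Static 4 h at 37 °C with compound, 1 h detection | Detection: AK luminescence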
SUMO Mot1 rescue = yeast Mot1-301 growth rescue at high temperature, primary screen, SUMOylation pathway inhibitor project, S. cerevisiae, ATP luminescence, 38.5C; S. cerevisiae Mot1-301 growth rescue; percent above DMSO median, 100 means doubled; growth rescue, % at 18.8 µM; 1% of 320,000 active; AID 2716, 2010;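 active means every valid replicate shows activation above 250% relative to neutral control wells; inactive means the rest, any valid replicate at or below 250%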
Efflux pump mplx = inhibitors of Candida efflux pumps in yeast, primary screen, S. cerevisiae, Nile Red, multiplex. S. cerevisiae Candida pump triplex. inhibition, % at 10 µM. 0.44% of 330,000 active;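 active means plate passing quality check with inhibition over a set limit, or well fluorescence over plate mean plus 4 SD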;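 further: Nile Red retained in pooled yeast measured as flow cytometry median fluorescence; higher means more Nile Red kept so more efflux inhibition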
Statin myotox sup = suppressors of statin myotoxicity in C2C12 myotubes, primary screen, cell-based, single point, plate reader; C2C12 myotubes + simvastatin, ATP luminescence, 48 h; scaled: DMSO 0, geranylgeraniol control 100; rescue of ATP level, % at 7.49 µM; 0.78% of 330,000 active; AID 602340, 2012;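 active means mean ATP rescue above about 67%, or every replicate alone reaching that limit, limit read from the data, passing the limit was not always enough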;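 further: myotubes were challenged with 10 µM simvastatin during compound exposure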
Cmpd fluor yeast = compound fluorescence in yeast efflux pump counter-screen. shares compounds with Efflux pump mplx. S. cerevisiae AD/pABC3, flow cytometry. fluorescence ratio to DMSO, % at 10 µM. 4% of 1,700 active. AID 588517;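 active means fluorescence ratio to DMSO above its plate's cutoff, the plate mean ratio plus 5 SD, cut at about 210% in these data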;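 further: unstained yeast with no Nile Red so the signal is compound autofluorescence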
CaMdr1 efflux inh = inhibitors of Candida albicans Mdr1 efflux, confirmation, flow cytometry, singleplex, Cherry Pick1 set | 1% of 1,700 active | S. cerevisiae AD/CaMDR1, Nile Red efflux | AID 588518, 2011 | inhibition, % at 10 µM | shares compounds with Efflux pump mplx; in the data active means inhibition above about 26%;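 further: higher means more Nile Red retained so more efflux inhibition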
Cdr2 pump inh = inhibitors of Candida albicans Cdr2 efflux pump, confirmation, S. cerevisiae AD/CaCDR2, flow cytometry, cherry pick 1, singleplex; 4% of 1,700 active; shares compounds with Efflux pump mplx; Nile Red retention ratio vs DMSO, % at 10 µM; Nile Red retention; in the data active means Nile Red retention ratio vs DMSO above about 190%;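 further: higher ratio means more blocking of Cdr2 efflux of the dye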
CaCdr1 efflux inh = inhibitors of Candida albicans Cdr1 efflux pump, confirmation, S. cerevisiae AD/CaCDR1, flow cytometry, cherry pick 1, singleplex; shares compounds with Efflux pump mplx; Nile Red efflux; inhibition, % at 10 µM; AID 588522, 2011; 1% of 1,700 active;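 active means inhibition above the screen-wide mean plus twice its standard deviation, cut at about 32% in these data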
Of the large screens only hits and unclear results are named; the others gave an inactive call (follow-up assays come after a bar, where shown).

CCOC(=O)c1ccccc1NC(=O)c1c(O)c2ccccc2n(CC)c1=O	none
Cc1csc(NC(=O)CCNS(=O)(=O)c2ccc3c(c2)c(=O)n(C)c(=O)n3C)n1	Efflux pump mplx 6.7 | Cmpd fluor yeast inactive | CaMdr1 efflux inh inactive | Cdr2 pump inh inactive | CaCdr1 efflux inh inactive
COc1ccc(NC(=O)C(NC(=O)c2ccc(C)cc2)c2ccccc2)cc1 (centres undefined)	Efflux pump mplx 0.3 | Cmpd fluor yeast inactive | CaMdr1 efflux inh inactive | Cdr2 pump inh inactive | CaCdr1 efflux inh inactive
Cc1cc(S(=O)(=O)NC2CCCCC2)ccc1OCC(=O)N1CCOCC1	none (no result: Cneo AK release, Statin myotox sup)
O=C(NOCc1ccccc1)c1coc(-c2ccccc2)n1	Efflux pump mplx 1.4 (no result: SUMO Mot1 rescue) | Cmpd fluor yeast inactive | CaMdr1 efflux inh inactive | Cdr2 pump inh inactive | CaCdr1 efflux inh inactive
CCC(C)(C)NC(=O)C(c1ccccc1F)N(C(=O)c1ccn[nH]1)c1ccccc1 (centres undefined)	Efflux pump mplx 0.4 (no result: Statin myotox sup) | Cmpd fluor yeast inactive | CaMdr1 efflux inh inactive | Cdr2 pump inh inactive | CaCdr1 efflux inh inactive
CCN(CC(=O)NCc1ccc(F)cc1)S(=O)(=O)c1ccc(C)cc1	none
COc1ccccc1CC(=O)Nc1ccc(S(=O)(=O)N(C)C2CCN(C)CC2)cc1	none
CN1CCN(Cc2cc(Cl)c3cccnc3c2OC(=O)c2cccs2)CC1	Efflux pump mplx 11 (no result: Statin myotox sup) | Cmpd fluor yeast inactive | CaMdr1 efflux inh inactive | Cdr2 pump inh inactive | CaCdr1 efflux inh inactive
CN(C)S(=O)(=O)c1ccc(C(=O)OC2CCOC2=O)cc1 (centres undefined)	Efflux pump mplx 1.5 | Cmpd fluor yeast inactive | CaMdr1 efflux inh inactive | Cdr2 pump inh inactive | CaCdr1 efflux inh inactive
COc1ccc(NC(=O)CSc2nnc(Cc3cccn3C)n2-c2ccc(C)cc2)cc1OC	Efflux pump mplx 6.7 | Cmpd fluor yeast inactive | CaMdr1 efflux inh inactive | Cdr2 pump inh inactive | CaCdr1 efflux inh inactive
CCOc1ccc(N(CC(=O)NCC2CCCO2)S(=O)(=O)c2ccc(Cl)cc2)cc1 (centres undefined)	none
CCOc1ccc(S(=O)(=O)N2CCC(C(=O)NCCc3ccc(OC)c(OC)c3)CC2)cc1	none
CN(C)C(=O)c1ccc(NC(=O)c2ccc(-c3ccc(Cl)cc3)o2)cc1	Efflux pump mplx 0.6 | Cmpd fluor yeast inactive | CaMdr1 efflux inh inactive | Cdr2 pump inh inactive | CaCdr1 efflux inh inactive
Cc1ccc(C(=O)NCC(=O)OCc2csc(-c3ccccc3)n2)cc1	Efflux pump mplx 6.8 (no result: Statin myotox sup) | Cmpd fluor yeast inactive | CaMdr1 efflux inh inactive | Cdr2 pump inh inactive | CaCdr1 efflux inh inactive
CC(SCc1ccccc1)C(=O)N/N=C/c1ccc(OCC(=O)NCc2ccco2)cc1 (centres undefined)	Efflux pump mplx 14 | Cmpd fluor yeast inactive | CaMdr1 efflux inh inactive | Cdr2 pump inh inactive | CaCdr1 efflux inh inactive
O=S(=O)(Cc1ccccc1)N1CCN(Cc2ccc3c(c2)OCO3)CC1	Efflux pump mplx 1.1 (no result: Statin myotox sup) | Cmpd fluor yeast inactive | CaMdr1 efflux inh inactive | Cdr2 pump inh inactive | CaCdr1 efflux inh inactive
CC(=O)Nc1ccc(NC(=O)C2CC(=O)N(C(C)C)C2)cc1 (centres undefined)	none
COc1ccc(N2CCN(c3oc(COc4ccccc4)nc3C#N)CC2)cc1	none
CCCN1C[C@@H](C)[C@@H](OC)CN(C)C(=O)c2cc(NC(=O)c3cccc(F)c3)ccc2OC[C@@H]1C	none (no result: SUMO Mot1 rescue, Efflux pump mplx)
C[C@H]1CCCCO[C@@H](CN(C)C(=O)Nc2ccc3c(c2)OCO3)[C@@H](C)CN([C@@H](C)CO)C(=O)c2cc(NS(=O)(=O)c3ccc(F)cc3)ccc2O1	none (no result: SUMO Mot1 rescue, Efflux pump mplx)

Screening results from PubChem.
